≈ marks a conversion by molar mass, not a printed value.
Legend:
[1] = test system: Mycolicibacterium smegmatis; assay: Anti-tubercular activity against Mycobacterium smegmatis MC2 155 ATCC 700084 after 3 days by microdilution method; assay type: functional; conditions: MC2 155 ATCC 700084, 72 h
Method in brief: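 M. smegmatis mc2155 grown in MB7H9 + 10% OADC at 37 °C with shaking to OD600 0.8. Inoculum set to 0.5 McFarland, diluted 1:100, and mixed 1:1 with two-fold serial dilutions in MB7H9. Plates incubated 3 days at 37 °C with growth and sterility controls. MIC taken as the lowest concentration with no visible growth.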

[2] = Cytotoxicity against human MDM assessed as cell viability after 3 days by Alamar blue dye-based fluorocytometric analysis relative to control; conditions: 72 h
[3] = test system: Mycobacterium tuberculosis; assay: Antibacterial activity against Mycobacterium tuberculosis H37Rv ATCC 27294T assessed as isoniazid MIC at 64 ug/ml after 7 days by microdilution checkerboard assay; assay type: functional; conditions: 168 h
Method in brief: (§1)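 Two-dimensional checkerboard in H37Rv at 10^5 CFU/ml in MB7H9/OADC. Partner drug (amikacin, EtBr, isoniazid, ofloxacin or rifampin) two-fold serially diluted across columns 3-11. Test compound two-fold serially diluted down rows 2-6. Plates incubated 7 days at 37 °C, then MTT added overnight. […] Run in triplicate.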

[4] = test system: Mycobacterium tuberculosis; assay: Antibacterial activity against Mycobacterium tuberculosis H37Rv ATCC 27294T assessed as isoniazid MIC at 128 ug/ml after 7 days by microdilution checkerboard assay; assay type: functional; conditions: 168 h; method in brief: as §1
[5] = test system: Mycobacterium tuberculosis; assay: Antibacterial activity against Mycobacterium tuberculosis H37Rv ATCC 27294T assessed as ethidium bromide MIC at 128 ug/ml after 7 days by microdilution checkerboard assay; assay type: functional; conditions: 168 h; method in brief: as §1
[6] = test system: Mycobacterium tuberculosis; assay: Antibacterial activity against Mycobacterium tuberculosis H37Rv ATCC 27294T assessed as ethidium bromide MIC at 32 ug/ml after 7 days by microdilution checkerboard assay; assay type: functional; conditions: 168 h; method in brief: as §1
[7] = test system: Mycobacterium tuberculosis; assay: Antibacterial activity against Mycobacterium tuberculosis H37Rv ATCC 27294T assessed as ethidium bromide MIC at 64 ug/ml after 7 days by microdilution checkerboard assay; assay type: functional; conditions: 168 h; method in brief: as §1
[8] = test system: Mycobacterium tuberculosis; assay: Antibacterial activity against Mycobacterium tuberculosis H37Rv ATCC 27294T assessed as ethidium bromide MIC at 16 ug/ml after 7 days by microdilution checkerboard assay; assay type: functional; conditions: 168 h; method in brief: as §1
[9] = test system: Mycobacterium tuberculosis; assay: Antibacterial activity against Mycobacterium tuberculosis H37Rv ATCC 27294T assessed as ofloxacin MIC at 128 ug/ml after 7 days by microdilution checkerboard assay; assay type: functional; conditions: 168 h; method in brief: as §1
[10] = test system: Mycobacterium tuberculosis; assay: Antibacterial activity against Mycobacterium tuberculosis H37Rv ATCC 27294T assessed as ofloxacin MIC at 32 ug/ml after 7 days by microdilution checkerboard assay; assay type: functional; conditions: 168 h; method in brief: as §1
[11] = test system: Mycobacterium tuberculosis; assay: Antibacterial activity against Mycobacterium tuberculosis H37Rv ATCC 27294T assessed as ofloxacin MIC at 64 ug/ml after 7 days by microdilution checkerboard assay; assay type: functional; conditions: 168 h; method in brief: as §1
[12] = test system: Mycobacterium tuberculosis; assay: Antibacterial activity against Mycobacterium tuberculosis H37Rv ATCC 27294T assessed as ofloxacin MIC at 2 ug/ml after 7 days by microdilution checkerboard assay; assay type: functional; conditions: 168 h; method in brief: as §1
[13] = test system: Mycobacterium tuberculosis; assay: Antibacterial activity against Mycobacterium tuberculosis H37Rv ATCC 27294T assessed as ofloxacin MIC at 4 ug/ml after 7 days by microdilution checkerboard assay; assay type: functional; conditions: 168 h; method in brief: as §1
[14] = test system: Mycobacterium tuberculosis; assay: Antibacterial activity against Mycobacterium tuberculosis H37Rv ATCC 27294T assessed as ofloxacin MIC at 8 ug/ml after 7 days by microdilution checkerboard assay; assay type: functional; conditions: 168 h; method in brief: as §1
[15] = test system: Mycobacterium tuberculosis; assay: Antibacterial activity against Mycobacterium tuberculosis H37Rv ATCC 27294T assessed as ofloxacin MIC at 16 ug/ml after 7 days by microdilution checkerboard assay; assay type: functional; conditions: 168 h; method in brief: as §1
[16] = test system: Mycobacterium tuberculosis; assay: Antibacterial activity against Mycobacterium tuberculosis H37Rv ATCC 27294T assessed as amikacin MIC at 64 ug/ml after 7 days by microdilution checkerboard assay; assay type: functional; conditions: 168 h; method in brief: as §1
[17] = test system: Mycobacterium tuberculosis; assay: Antibacterial activity against Mycobacterium tuberculosis H37Rv ATCC 27294T assessed as amikacin MIC at 2 ug/ml after 7 days by microdilution checkerboard assay; assay type: functional; conditions: 168 h; method in brief: as §1
[18] = test system: Mycobacterium tuberculosis; assay: Antibacterial activity against Mycobacterium tuberculosis H37Rv ATCC 27294T assessed as amikacin MIC at 4 ug/ml after 7 days by microdilution checkerboard assay; assay type: functional; conditions: 168 h; method in brief: as §1
[19] = test system: Mycobacterium tuberculosis; assay: Anti-tubercular activity against Mycobacterium tuberculosis H37Rv ATCC 27294T after 7 days by mircodilution method; assay type: functional; conditions: 168 h
Method in brief: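 H37Rv grown static in MB7H9 + 10% OADC at 37 °C to OD600 0.8, then diluted to about 10^5 cells/ml. Mixed 1:1 with two-fold serial dilutions in MB7H9/OADC and incubated 7 days at 37 °C. MTT added to final 2.5% and plates incubated overnight. MIC is the lowest concentration with no colour change. Run in triplicate.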

[20] = test system: Mycobacterium tuberculosis; assay: Antibacterial activity against Mycobacterium tuberculosis H37Rv ATCC 27294T assessed as isoniazid MIC at 16 ug/ml after 7 days by microdilution checkerboard assay; assay type: functional; conditions: 168 h; method in brief: as §1
[21] = test system: Mycobacterium tuberculosis; assay: Antibacterial activity against Mycobacterium tuberculosis H37Rv ATCC 27294T assessed as isoniazid MIC at 4 ug/ml after 7 days by microdilution checkerboard; assay type: functional; conditions: 168 h; method in brief: as §1
[22] = test system: Mycobacterium tuberculosis; assay: Antibacterial activity against Mycobacterium tuberculosis H37Rv ATCC 27294T assessed as isoniazid MIC at 2 ug/ml after 7 days by microdilution checkerboard assay; assay type: functional; conditions: 168 h; method in brief: as §1
[23] = test system: Mycobacterium tuberculosis; assay: Antibacterial activity against Mycobacterium tuberculosis H37Rv ATCC 27294T assessed as amikacin MIC at 8 ug/ml after 7 days by microdilution checkerboard assay; assay type: functional; conditions: 168 h; method in brief: as §1
[24] = test system: Mycobacterium tuberculosis; assay: Antibacterial activity against Mycobacterium tuberculosis H37Rv ATCC 27294T assessed as rifampin MIC at 128 ug/ml after 7 days by microdilution checkerboard assay; assay type: functional; conditions: 168 h
Method in brief: (§2)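 M. tuberculosis H37Rv grown in MB7H9 + 10% OADC at 37 °C to OD600 0.8; plates inoculated at 10^5 CFU/ml. Rifampicin two-fold serially diluted across columns, test compound two-fold diluted down rows (two-dimensional checkerboard). Sealed, 37 °C for seven days, then MTT added and incubated overnight. MIC read as no colour change. Triplicate.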

[25] = test system: Mycobacterium tuberculosis; assay: Antibacterial activity against Mycobacterium tuberculosis H37Rv ATCC 27294T assessed as rifampin MIC at 32 ug/ml after 7 days by microdilution checkerboard assay; assay type: functional; conditions: 168 h; method in brief: as §2
[26] = test system: Mycobacterium tuberculosis; assay: Antibacterial activity against Mycobacterium tuberculosis H37Rv ATCC 27294T assessed as rifampin MIC at 2 ug/ml after 7 days by microdilution checkerboard assay; assay type: functional; conditions: 168 h; method in brief: as §2
[27] = test system: Mycobacterium tuberculosis; assay: Antibacterial activity against Mycobacterium tuberculosis H37Rv ATCC 27294T assessed as rifampin MIC at 4 ug/ml after 7 days by microdilution checkerboard assay; assay type: functional; conditions: 168 h; method in brief: as §2
[28] = test system: Mycobacterium tuberculosis; assay: Modulation factor, ratio of isoniazid MIC to compound MIC for Mycobacterium tuberculosis H37Rv ATCC 27294T at 128 ug/ml in presence of isoniazid; assay type: functional
[29] = test system: Mycobacterium tuberculosis; assay: Modulation factor, ratio of refampin MIC to compound MIC for Mycobacterium tuberculosis H37Rv ATCC 27294T at 64 ug/ml in presence of refampin; assay type: functional
[30] = test system: Mycobacterium tuberculosis; assay: Modulation factor, ratio of amikacin MIC to compound MIC for Mycobacterium tuberculosis H37Rv ATCC 27294T at 128 ug/ml in presence of amikacin; assay type: functional

Compound: CCCSc1nnc(COc2ccccc2C2=NOC(c3ccc(Cl)cc3Cl)C2)n1NC(=O)CCl (stereo not given)
- MIC [1]: 4 µg/mL (≈ 7.21 µM)
- IC50 [2]: 28.7 µg/mL (≈ 51.7 µM)
- MIC [3]: 0.1 µg/mL
- MIC [4]: 0.00156 µg/mL
- MIC [5]: 0.39 µg/mL
- MIC [6]: 12.5 µg/mL
- MIC [7]: 6.25 µg/mL
- MIC [8]: 12.5 µg/mL
- MIC [9]: 0.625 µg/mL
- MIC [10]: 1 µg/mL
- MIC [11]: 1 µg/mL
- MIC [12]: 2 µg/mL
- MIC [13]: 2 µg/mL
- MIC [14]: 1 µg/mL
- MIC [15]: 1 µg/mL
- MIC [16]: 1 µg/mL
- MIC [17]: 1 µg/mL
- MIC [18]: 1 µg/mL
- MIC [19]: 64 µg/mL (≈ 115 µM)
- MIC [20]: 0.1 µg/mL
- MIC [21]: 0.1 µg/mL
- MIC [22]: 0.1 µg/mL
- MIC [23]: 1 µg/mL
- MIC [24]: 0.0156 µg/mL
- MIC [25]: 0.5 µg/mL
- MIC [26]: 0.5 µg/mL
- MIC [27]: 0.5 µg/mL
- Ratio [28]: 64
- Ratio [29]: 4
- Ratio [30]: 16
